Measurements published in ChEMBL document CHEMBL4689842, “EUbOPEN Chemogenomics Library wave 1” (2021).

Tested on: U2OS
Experiment: Multiplex assay against U2OS
Format: toxicity, cell-based
Settings: human
In short: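 Cells were classed with CellPathfinder machine-learning gating, first as Hoechst high-intensity objects or normal cells, then (normal cells) as healthy, pyknosed or fragmented nuclei, and finally (pyknosed cells) as mitotic or apoptotic. Staining of live cells at seeding used Hoechst33342, BioTracker Green Microtubule Cytoskeleton Dye, MitoTracker Red and Annexin V Alexa Fluor 680, with imaging on a CQ1 microscope at 37°C and 5% CO2 after compound addition. Tubulin, mitochondrial-mass and membrane-permeability phenotypes are per cents of healthy-nucleus cells.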

[1] = 12 h, 1 µM, compound concentration 1 uM, replicate 1
[2] = 12 h, 1 µM, compound concentration 1 uM, replicate 2
[3] = 12 h, 10 µM, compound concentration 10 uM, replicate 1
[4] = 12 h, 10 µM, compound concentration 10 uM, replicate 2
[5] = 24 h, 1 µM, compound concentration 1 uM, replicate 1
[6] = 24 h, 1 µM, compound concentration 1 uM, replicate 2
[7] = 24 h, 10 µM, compound concentration 10 uM, replicate 1
[8] = 24 h, 10 µM, compound concentration 10 uM, replicate 2
[9] = 48 h, 1 µM, compound concentration 1 uM, replicate 1
[10] = 48 h, 1 µM, compound concentration 1 uM, replicate 2
[11] = 48 h, 10 µM, compound concentration 10 uM, replicate 1
[12] = 48 h, 10 µM, compound concentration 10 uM, replicate 2

CCCn1c(=O)c2[nH]c(-c3cnn(Cc4cccc(C(F)(F)F)c4)c3)nc2n(CC)c1=O [GS 6201]
Population Apoptotic (%) [1]: 28% | Population Fragmented Nuclei (%) [1]: 8% | Population Healthy Nuclei (%) [1]: 78% | Population Hoechst High Intensity Objects (%) [1]: 9% | Population Membrane Permeable-Phenotype (%) [1]: 14% | Population Mitochondria Different-Phenotype (%) [1]: 5% | Population Mitotic Cells (%) [1]: 71% | Population Normal (%) [1]: 90% | Population Pyknosed Nuclei (%) [1]: 13% | Population Tubulin-Different-Phenotype (%) [1]: 14% | Total Cell Count [1]: 1120 | Population Apoptotic (%) [2]: 42% | Population Fragmented Nuclei (%) [2]: 4% | Population Healthy Nuclei (%) [2]: 88% | Population Hoechst High Intensity Objects (%) [2]: 2% | Population Membrane Permeable-Phenotype (%) [2]: 8% | Population Mitochondria Different-Phenotype (%) [2]: 9% | Population Mitotic Cells (%) [2]: 57% | Population Normal (%) [2]: 97% | Population Pyknosed Nuclei (%) [2]: 7% | Population Tubulin-Different-Phenotype (%) [2]: 28% | Total Cell Count [2]: 75 | Population Apoptotic (%) [3]: 35% | Population Fragmented Nuclei (%) [3]: 34% | Population Healthy Nuclei (%) [3]: 52% | Population Hoechst High Intensity Objects (%) [3]: 19% | Population Membrane Permeable-Phenotype (%) [3]: 51% | Population Mitochondria Different-Phenotype (%) [3]: 31% | Population Mitotic Cells (%) [3]: 64% | Population Normal (%) [3]: 80% | Population Pyknosed Nuclei (%) [3]: 12% | Population Tubulin-Different-Phenotype (%) [3]: 82% | Total Cell Count [3]: 118 | Population Apoptotic (%) [4]: 50% | Population Fragmented Nuclei (%) [4]: 17% | Population Healthy Nuclei (%) [4]: 77% | Population Hoechst High Intensity Objects (%) [4]: 5% | Population Membrane Permeable-Phenotype (%) [4]: 3% | Population Mitochondria Different-Phenotype (%) [4]: 20% | Population Mitotic Cells (%) [4]: 50% | Population Normal (%) [4]: 94% | Population Pyknosed Nuclei (%) [4]: 4% | Population Tubulin-Different-Phenotype (%) [4]: 10% | Total Cell Count [4]: 98 | Population Apoptotic (%) [5]: 27% | Population Fragmented Nuclei (%) [5]: 8% | Population Healthy Nuclei (%) [5]: 82% | Population Hoechst High Intensity Objects (%) [5]: 7% | Population Membrane Permeable-Phenotype (%) [5]: 7% | Population Mitochondria Different-Phenotype (%) [5]: 7% | Population Mitotic Cells (%) [5]: 72% | Population Normal (%) [5]: 92% | Population Pyknosed Nuclei (%) [5]: 8% | Population Tubulin-Different-Phenotype (%) [5]: 8% | Total Cell Count [5]: 2066 | Population Apoptotic (%) [6]: 50% | Population Fragmented Nuclei (%) [6]: 5% | Population Healthy Nuclei (%) [6]: 90% | Population Hoechst High Intensity Objects (%) [6]: 4% | Population Membrane Permeable-Phenotype (%) [6]: 2% | Population Mitochondria Different-Phenotype (%) [6]: 10% | Population Mitotic Cells (%) [6]: 50% | Population Normal (%) [6]: 95% | Population Pyknosed Nuclei (%) [6]: 4% | Population Tubulin-Different-Phenotype (%) [6]: 30% | Total Cell Count [6]: 81 | Population Apoptotic (%) [7]: 64% | Population Fragmented Nuclei (%) [7]: 44% | Population Healthy Nuclei (%) [7]: 41% | Population Hoechst High Intensity Objects (%) [7]: 16% | Population Membrane Permeable-Phenotype (%) [7]: 47% | Population Mitochondria Different-Phenotype (%) [7]: 31% | Population Mitotic Cells (%) [7]: 35% | Population Normal (%) [7]: 83% | Population Pyknosed Nuclei (%) [7]: 14% | Population Tubulin-Different-Phenotype (%) [7]: 58% | Total Cell Count [7]: 133 | Population Apoptotic (%) [8]: 50% | Population Fragmented Nuclei (%) [8]: 17% | Population Healthy Nuclei (%) [8]: 72% | Population Hoechst High Intensity Objects (%) [8]: 3% | Population Membrane Permeable-Phenotype (%) [8]: 5% | Population Mitochondria Different-Phenotype (%) [8]: 11% | Population Mitotic Cells (%) [8]: 50% | Population Normal (%) [8]: 96% | Population Pyknosed Nuclei (%) [8]: 10% | Population Tubulin-Different-Phenotype (%) [8]: 9% | Total Cell Count [8]: 139 | Population Apoptotic (%) [9]: 44% | Population Fragmented Nuclei (%) [9]: 8% | Population Healthy Nuclei (%) [9]: 82% | Population Hoechst High Intensity Objects (%) [9]: 1% | Population Membrane Permeable-Phenotype (%) [9]: 3% | Population Mitochondria Different-Phenotype (%) [9]: 11% | Population Mitotic Cells (%) [9]: 55% | Population Normal (%) [9]: 98% | Population Pyknosed Nuclei (%) [9]: 9% | Population Tubulin-Different-Phenotype (%) [9]: 7% | Total Cell Count [9]: 2377 | Population Apoptotic (%) [10]: 41% | Population Fragmented Nuclei (%) [10]: 2% | Population Healthy Nuclei (%) [10]: 91% | Population Membrane Permeable-Phenotype (%) [10]: 1% | Population Mitochondria Different-Phenotype (%) [10]: 13% | Population Mitotic Cells (%) [10]: 58% | Population Pyknosed Nuclei (%) [10]: 5% | Population Tubulin-Different-Phenotype (%) [10]: 35% | Total Cell Count [10]: 110 | Population Apoptotic (%) [11]: 67% | Population Fragmented Nuclei (%) [11]: 51% | Population Healthy Nuclei (%) [11]: 34% | Population Hoechst High Intensity Objects (%) [11]: 13% | Population Membrane Permeable-Phenotype (%) [11]: 50% | Population Mitochondria Different-Phenotype (%) [11]: 29% | Population Mitotic Cells (%) [11]: 32% | Population Normal (%) [11]: 86% | Population Pyknosed Nuclei (%) [11]: 13% | Population Tubulin-Different-Phenotype (%) [11]: 47% | Total Cell Count [11]: 198 | Population Apoptotic (%) [12]: 22% | Population Fragmented Nuclei (%) [12]: 12% | Population Healthy Nuclei (%) [12]: 80% | Population Hoechst High Intensity Objects (%) [12]: 2% | Population Membrane Permeable-Phenotype (%) [12]: 9% | Population Mitochondria Different-Phenotype (%) [12]: 13% | Population Mitotic Cells (%) [12]: 77% | Population Normal (%) [12]: 97% | Population Pyknosed Nuclei (%) [12]: 6% | Population Tubulin-Different-Phenotype (%) [12]: 13% | Total Cell Count [12]: 214
